Assays:
Format in all cases: functional
Jurkat [1] = assay: Anticancer activity against human Jurkat cells assessed as viable cells at 10^-5 M after 24 hrs by XTT assay relative to control; details: read-out: Activity
How it was run: (§1)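 DLD-1, HepG2 and Jurkat cells were grown in low-glucose DMEM with 10% FBS, 1% L-glutamine, 100 IU/mL penicillin and streptomycin at 37 °C under 5% CO2. They were seeded at 10 × 10^4 cells/well and treated with a 10-fold dilution series from 10^-4 to 10^-8 M for 24 or 48 h. XTT was then added, absorbance read at 450 nm after 4 h, and viability expressed as % of untreated control (set to 100%).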

DLD-1 [2] = assay: Anticancer activity against human DLD1 cells assessed as viable cells at 10^-4 M after 48 hrs by XTT assay relative to control; details: DLD-1, 48 h, read-out: Activity; how it was run: as §1
Jurkat [3] = assay: Anticancer activity against human Jurkat cells assessed as viable cells at 10^-4 M after 48 hrs by XTT assay relative to control; details: read-out: Activity; how it was run: as §1
DLD-1 [4] = assay: Anticancer activity against human DLD1 cells assessed as viable cells at 10^-5 M after 24 hrs by XTT assay relative to control; details: DLD-1, 24 h, read-out: Activity; how it was run: as §1
HepG2 [5] = assay: Anticancer activity against human HepG2 cells assessed as viable cells at 10^-5 M after 24 hrs by XTT assay relative to control; details: HepG2, 24 h, read-out: Activity; how it was run: as §1
HepG2 [6] = assay: Anticancer activity against human HepG2 cells assessed as viable cells at 10^-5 M after 48 hrs by XTT assay relative to control; details: HepG2, 48 h, read-out: Activity; how it was run: as §1
DLD-1 [7] = assay: Anticancer activity against human DLD1 cells assessed as viable cells at 10^-4 M after 24 hrs by XTT assay relative to control; details: DLD-1, 24 h, read-out: Activity; how it was run: as §1
HepG2 [8] = assay: Anticancer activity against human HepG2 cells assessed as viable cells at 10^-4 M after 24 hrs by XTT assay relative to control; details: HepG2, 24 h, read-out: Activity; how it was run: as §1
Jurkat [9] = assay: Anticancer activity against human Jurkat cells assessed as viable cells at 10^-5 M after 48 hrs by XTT assay relative to control; details: read-out: Activity; how it was run: as §1
Jurkat [10] = assay: Anticancer activity against human Jurkat cells assessed as viable cells at 10^-4 M after 24 hrs by XTT assay relative to control; details: read-out: Activity; how it was run: as §1
HepG2 [11] = assay: Anticancer activity against human HepG2 cells assessed as viable cells at 10^-4 M after 48 hrs by XTT assay relative to control; details: HepG2, 48 h, read-out: Activity; how it was run: as §1
DLD-1 [12] = assay: Anticancer activity against human DLD1 cells assessed as viable cells at 10^-5 M after 48 hrs by XTT assay relative to control; details: DLD-1, 48 h, read-out: Activity; how it was run: as §1

| Structure (SMILES) | viability at 10 µM (Jurkat [1]) | viability at 100 µM (DLD-1 [2]) | viability at 100 µM (Jurkat [3]) | viability at 10 µM (DLD-1 [4]) | viability at 10 µM (HepG2 [5]) | viability at 10 µM (HepG2 [6]) | viability at 100 µM (DLD-1 [7]) | viability at 100 µM (HepG2 [8]) | viability at 10 µM (Jurkat [9]) | viability at 100 µM (Jurkat [10]) | viability at 100 µM (HepG2 [11]) | viability at 10 µM (DLD-1 [12]) |
| --- | --- | --- | --- | --- | --- | --- | --- | --- | --- | --- | --- | --- |
| Cc1ccc(NC(=S)NC(=O)c2nn(-c3ccccc3)c(-c3ccccc3)c2C(=O)c2ccccc2)cc1 | 50.3% | 40.2% | 12.5% | 65.1% | 51.6% | 27.7% | 57.1% | 49.2% | 14.2% | 30% | 25.9% | 48.5% |
| Cc1ccccc1NC(=S)NC(=O)c1nn(-c2ccccc2)c(-c2ccccc2)c1C(=O)c1ccccc1 | 100% | 41.3% | 76.6% | 63.2% | 33.3% | 22.8% | 55.3% | 29.1% | 51.2% | 100% | 20.8% | 45.6% |
| COc1ccc(NC(=S)NC(=O)c2nn(-c3ccccc3)c(-c3ccccc3)c2C(=O)c2ccccc2)cc1 | 37.8% | 62.1% | 8.98% | 80.5% | 42% | 27.9% | 71.2% | 36.5% | 87.5% | 31.1% | 22.6% | 68.2% |
| O=C(NC(=S)Nc1ccc(F)cc1)c1nn(-c2ccccc2)c(-c2ccccc2)c1C(=O)c1ccccc1 | 100% | 51.5% | 67.6% | 75.1% | 54.2% | 30.1% | 62.5% | 50.1% | 47.8% | 100% | 23.6% | 60.2% |
| O=C(NC(=S)Nc1ccc(Cl)cc1)c1nn(-c2ccccc2)c(-c2ccccc2)c1C(=O)c1ccccc1 | 56.3% | 49.2% | 24.2% | 73.3% | 53.7% | 24.9% | 60.5% | 49.5% | 90% | 57.3% | 24.8% | 55.2% |
| O=C(NC(=S)Nc1ccc(Br)cc1)c1nn(-c2ccccc2)c(-c2ccccc2)c1C(=O)c1ccccc1 | 100% | 50.1% | 40.1% | 78.1% | 51.5% | 27.8% | 65.2% | 55.2% | 87.5% | 78.1% | 27.2% | 62.5% |
| O=C(NC(=S)Nc1cccc2ccccc12)c1nn(-c2ccccc2)c(-c2ccccc2)c1C(=O)c1ccccc1 | 46% | 70.6% | 8.24% | 82.2% | 85.5% | 51.2% | 74.2% | 78.7% | 14.5% | 36.4% | 49.9% | 75.5% |
| NC(=O)c1ccc(NC(=S)NC(=O)c2nn(-c3ccccc3)c(-c3ccccc3)c2C(=O)c2ccccc2)cc1 | 100% | 96.6% | 39.2% | 100% | 44.2% | 27.3% | 100% | 38.1% | 66.3% | 100% | 22.9% | 95.2% |
| O=C(NC(=S)NCc1ccccc1)c1nn(-c2ccccc2)c(-c2ccccc2)c1C(=O)c1ccccc1 | 34.7% | 55.9% | 17.9% | 75.2% | 56.4% | 40.6% | 64.2% | 49.2% | 23.1% | 36.6% | 39.8% | 65.5% |
| O=C(NC(=S)Nc1ncccn1)c1nn(-c2ccccc2)c(-c2ccccc2)c1C(=O)c1ccccc1 | 100% | 75.5% | 23.4% | 88.5% | 51.1% | 31.2% | 80.4% | 44.3% | 28% | 86.2% | 28.8% | 81.4% |
| O=C(NC(=S)Nc1ccccc1)c1nn(-c2ccccc2)c(-c2ccccc2)c1C(=O)c1ccccc1 | 30% | 60.6% | 6% | 75.5% | 42.1% | 23.7% | 71.3% | 38.2% | 67.6% | 23.3% | 21.8% | 55.4% |

Source: ChEMBL document CHEMBL2390889, “Synthesis and anticancer activity of acyl thioureas bearing pyrazole moiety” (2013)
